Format in all cases: cell-based
For test [1], the system named is HeLa cells. Briefly: MTT. The procedure, abridged:
(§1)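 MTT assay on A549, HeLa and MRC9 cells, with cells kept in the dark or irradiated at 450 nm (15.5 mW cm−2, 15 min). […] IC50 values were derived for dark and light conditions. For A549 and HeLa, PI = IC50,dark/IC50,light.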

In test [2] the test system is A549 cells. Briefly: MTT. An outline of the steps: as §1
The subject of test [3] is normal MRC9 cells. Nature of the test: MTT. The procedure, abridged: as §1
In test [4] the test system is HeLa cells. Nature of the test: Mitochondrial membrane potential with JC-1. The settings on record: 50 μM, 15 min, positive control. The procedure, abridged: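 HeLa cells were untreated, given CCCP (50 μM, 15 min) as positive control, or treated with the test compound (4.5 nM, 24 h). Treated cells were then kept in the dark for 24 h or irradiated (450 nm, 15.5 mW cm−2, 15 min) and incubated 24 h more. Staining used JC-1 (2 μg mL−1, 20 min; λex 488 nm; monomer emission 510–530 nm, J-aggregate emission 590–610 nm).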

Read-outs that look alike come from different tables or passages of the source. A value given as a limit tells only on which side of the number the result lay.

In the case of “1-phenyl-5-thioxo-5,6-dihydro-[1,2,4]triazolo[1,5-c]quinazolin-1-ium-2-thiolate [p-Httqt]”, the IC50 was over 100 µM in test [1] (read-out: IC50,dark, in the dark); over 100 µM in test [1] (read-out: IC50,light, irradiation at 450 nm (15.5 mW cm^−2, 15 min)); over 100 µM in test [2] (read-out: IC50,dark, A549, in the dark); over 100 µM in test [2] (read-out: IC50,light, A549, irradiation at 450 nm (15.5 mW cm^−2, 15 min)); over 100 µM in test [3] (read-out: IC50,dark, MRC9, in the dark); over 100 µM in test [3] (read-out: IC50,light, MRC9, irradiation at 450 nm (15.5 mW cm^−2, 15 min)).
Turning to `N#CC(C#N)=NNc1cccc(Cl)c1` [CCCP, carbonyl cyanide m-chlorophenyl hydrazone], the “mitochondrial membrane potential (JC-1)” value in test [4] is “reduced the intensity of the red channel”.

The IC50 is the concentration at which inhibition is half-maximal.

These data come from paper PMC12510370 (Chemical Science, 2025).
